Laboratory results taken from ChEMBL document CHEMBL4190362, “Synthesis, biological evaluation and quantitative structure-active relationships of 1,3-thiazolidin-4-one derivatives. A promising chemical scaffold endowed with high antifungal potency and low cytotoxicity” (Eur J Med Chem, 2017).

Tests used:
Staphylococcus aureus = assay: Antibacterial activity against Staphylococcus aureus assessed as inhibition of microbial growth incubated for 18 to 22 hrs by broth microdilution method; assay type: functional
Procedure, shortened: (§1)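 Broth microdilution in Mueller-Hinton II broth following NCCLS recommendations; compounds dissolved in DMSO.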

Staphylococcus warneri = assay: Antibacterial activity against Staphylococcus warneri assessed as inhibition of microbial growth incubated for 18 to 22 hrs by broth microdilution method; assay type: functional; procedure, shortened: as §1
Enterococcus faecalis = assay: Antibacterial activity against Streptococcus faecalis assessed as inhibition of microbial growth incubated for 18 to 22 hrs by broth microdilution method; assay type: functional; procedure, shortened: as §1
Escherichia coli = assay: Antibacterial activity against Escherichia coli assessed as inhibition of microbial growth incubated for 18 to 22 hrs by broth microdilution method; assay type: functional; procedure, shortened: as §1
Proteus mirabilis = assay: Antibacterial activity against Proteus mirabilis assessed as inhibition of microbial growth incubated for 18 to 22 hrs by broth microdilution method; assay type: functional; procedure, shortened: as §1
Enterobacter = assay: Antibacterial activity against Enterobacter spp. assessed as inhibition of microbial growth incubated for 18 to 22 hrs by broth microdilution method; assay type: functional; procedure, shortened: as §1
Klebsiella oxytoca = assay: Antibacterial activity against Klebsiella oxytoca assessed as inhibition of microbial growth incubated for 18 to 22 hrs by broth microdilution method; assay type: functional; procedure, shortened: as §1
Candida albicans = assay: Antifungal activity against Candida albicans clinical isolates assessed as inhibition of microbial growth incubated for 24 hrs by broth microdilution method; assay type: functional
Procedure, shortened: (§2)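 Twenty-two clinical Candida isolates (8 C. albicans, 4 C. glabrata, 3 C. tropicalis, 3 C. krusei, 2 C. parapsilosis, 2 C. sake) were identified by colony morphology and biochemistry and subcultured at 35 °C for purity. Compounds were dissolved in DMSO and tested by broth microdilution in Sabouraud dextrose broth per NCCLS/CLSI/EUCAST guidance. Values are geometric mean MIC per species (µg/mL).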

Nakaseomyces glabratus = assay: Antifungal activity against Candida glabrata clinical isolates assessed as inhibition of microbial growth incubated for 24 hrs by broth microdilution method; assay type: functional; procedure, shortened: as §2
Candida tropicalis = assay: Antifungal activity against Candida tropicalis clinical isolates assessed as inhibition of microbial growth incubated for 24 hrs by broth microdilution method; assay type: functional; procedure, shortened: as §2
Pichia kudriavzevii = assay: Antifungal activity against Candida krusei clinical isolates assessed as inhibition of microbial growth incubated for 24 hrs by broth microdilution method; assay type: functional; procedure, shortened: as §2
Candida parapsilosis = assay: Antifungal activity against Candida parapsilosis clinical isolates assessed as inhibition of microbial growth incubated for 24 hrs by broth microdilution method; assay type: functional; settings: Lodderomyces parapsilosis; procedure, shortened: as §2
[Candida] sake = Antifungal activity against Candida sake clinical isolates assessed as inhibition of microbial growth incubated for 24 hrs by broth microdilution method; assay type: functional; settings: Fermentozyma sake; procedure, shortened: as §2
[1] = test system: Streptococcus alpha-hemolyticus (Streptococcus sp.); assay: Antibacterial activity against Streptococcus Streptococcus alpha hemolyticus assessed as inhibition of microbial growth incubated for 18 to 22 hrs by broth microdilution method

Structure (SMILES) | MIC (Staphylococcus aureus) [µg/mL] | MIC (Staphylococcus warneri) [µg/mL] | MIC (Enterococcus faecalis) [µg/mL] | MIC (Escherichia coli) [µg/mL] | MIC (Proteus mirabilis) [µg/mL] | MIC (Enterobacter) [µg/mL] | MIC (Klebsiella oxytoca) [µg/mL] | MIC (Candida albicans) [µg/mL] | MIC (Nakaseomyces glabratus) [µg/mL] | MIC (Candida tropicalis) [µg/mL] | MIC (Pichia kudriavzevii) [µg/mL] | MIC (Candida parapsilosis) [µg/mL] | MIC ([Candida] sake) [µg/mL] | MIC [1] [µg/mL]
C/C(=N/N=C1/SCC(=O)N1Cc1ccccc1)c1cccc2ccccc12 | ≥ 256 | ≥ 256 | ≥ 256 | ≥ 256 | ≥ 256 | ≥ 256 | ≥ 256 | 4 | 4 | 32 | 16 | 16 | 4 | –
C/C(=N/N=C1/SCC(=O)N1Cc1ccccc1)c1ccc(/C(C)=N\N=C2\SCC(=O)N2Cc2ccccc2)cc1 | ≥ 256 | ≥ 256 | ≥ 256 | ≥ 256 | ≥ 256 | ≥ 256 | ≥ 256 | 8 | 2 | 32 | 8 | 32 | 8 | –
O=C1CS/C(=N/N=C\c2c[nH]c3ccccc23)N1Cc1ccccc1 | ≥ 256 | ≥ 256 | ≥ 256 | ≥ 256 | ≥ 256 | ≥ 256 | ≥ 256 | 256 | 16 | 256 | 2 | 16 | 16 | –
O=C1CS/C(=N/N=C\c2cccc3ccccc23)N1Cc1ccccc1 | ≥ 256 | ≥ 256 | ≥ 256 | ≥ 256 | ≥ 256 | ≥ 256 | ≥ 256 | 8 | 8 | 16 | 16 | 16 | 16 | –
C/C(=N/N=C1/SCC(=O)N1Cc1ccccc1)c1ccc2ccc3ccccc3c2c1 | ≥ 256 | ≥ 256 | ≥ 256 | ≥ 256 | ≥ 256 | ≥ 256 | ≥ 256 | 2 | 2 | 2 | 4 | 2 | 8 | –
C/C(=N/N=C1/SCC(=O)N1Cc1ccccc1)c1c[nH]c2ccccc12 | ≥ 256 | ≥ 256 | ≥ 256 | ≥ 256 | ≥ 256 | ≥ 256 | ≥ 256 | 8 | 4 | 16 | 4 | 32 | 8 | –
C/C(=N\N=C1\SCC(=O)N1Cc1ccccc1)c1cc2ccccc2o1 | ≥ 256 | ≥ 256 | ≥ 256 | ≥ 256 | ≥ 256 | ≥ 256 | ≥ 256 | 4 | 4 | 32 | 16 | 32 | 4 | –
C/C(=N/N=C1/SCC(=O)N1Cc1ccccc1)c1cc2ccccc2oc1=O | ≥ 256 | ≥ 256 | ≥ 256 | ≥ 256 | ≥ 256 | ≥ 256 | ≥ 256 | 256 | 32 | 256 | 128 | 128 | 128 | –
CC(C)(O/N=C(\C(=O)N[C@@H]1C(=O)N2C(C(=O)[O-])=C(C[n+]3ccccc3)CS[C@H]12)c1csc(N)n1)C(=O)O [CEFTAZIDIME] | 8 | 8 | 8 | 8 | 8 | 8 | 8 | – | – | – | – | – | – | 8

The next lines start with results.

MIC (Staphylococcus aureus) [µg/mL] | MIC (Staphylococcus warneri) [µg/mL] | MIC (Enterococcus faecalis) [µg/mL] | MIC (Escherichia coli) [µg/mL] | MIC (Proteus mirabilis) [µg/mL] | MIC (Enterobacter) [µg/mL] | MIC (Klebsiella oxytoca) [µg/mL] | MIC (Candida albicans) [µg/mL] | MIC (Nakaseomyces glabratus) [µg/mL] | MIC (Candida tropicalis) [µg/mL] | MIC (Pichia kudriavzevii) [µg/mL] | MIC (Candida parapsilosis) [µg/mL] | MIC ([Candida] sake) [µg/mL] | Structure (SMILES) | MIC [1] [µg/mL]
≥ 256 | ≥ 256 | ≥ 256 | ≥ 256 | ≥ 256 | ≥ 256 | ≥ 256 | 8 | 2 | 2 | 2 | 2 | 2 | CC/C(C)=N\N=C1/NC(=O)CS1 | ≥ 256
≥ 256 | ≥ 256 | ≥ 256 | ≥ 256 | ≥ 256 | ≥ 256 | ≥ 256 | 2 | 2 | 8 | 2 | 2 | 4 | CC(C)=C/C(C)=N\N=C1/NC(=O)CS1 | ≥ 256
≥ 256 | ≥ 256 | ≥ 256 | ≥ 256 | ≥ 256 | ≥ 256 | ≥ 256 | 2 | 2 | 2 | 2 | 2 | 4 | C=CCC/C(C)=N\N=C1/NC(=O)CS1 | ≥ 256
≥ 256 | ≥ 256 | ≥ 256 | ≥ 256 | ≥ 256 | ≥ 256 | ≥ 256 | 2 | 2 | 2 | 2 | 2 | 2 | C/C(CC(C)C)=N/N=C1\NC(=O)CS1 | ≥ 256
≥ 256 | ≥ 256 | ≥ 256 | ≥ 256 | ≥ 256 | ≥ 256 | ≥ 256 | 2 | 2 | 2 | 16 | 16 | 16 | CCCCCC/C(C)=N\N=C1/NC(=O)CS1 | ≥ 256
≥ 256 | ≥ 256 | ≥ 256 | ≥ 256 | ≥ 256 | ≥ 256 | ≥ 256 | 8 | 8 | 8 | 2 | 2 | 2 | CC1CCC/C(=N/N=C2\NC(=O)CS2)C1 (centres undefined) | ≥ 256
≥ 256 | ≥ 256 | ≥ 256 | ≥ 256 | ≥ 256 | ≥ 256 | ≥ 256 | 8 | 16 | 256 | 16 | 16 | 16 | C/C(=N/N=C1/SCC(=O)N1Cc1ccccc1)c1ccc2ccccc2c1 | –
≥ 256 | ≥ 256 | ≥ 256 | ≥ 256 | ≥ 256 | ≥ 256 | ≥ 256 | 8 | 2 | 32 | 8 | 32 | 8 | CC(=O)c1ccc(/C(C)=N\N=C2\SCC(=O)N2Cc2ccccc2)cc1 | –
≥ 256 | ≥ 256 | ≥ 256 | ≥ 256 | ≥ 256 | ≥ 256 | ≥ 256 | 8 | 8 | 8 | 8 | 8 | 8 | O=C1CS/C(=N/N=C\c2ccc3c(c2)OCO3)N1Cc1ccccc1 | –
≥ 256 | ≥ 256 | ≥ 256 | ≥ 256 | ≥ 256 | ≥ 256 | ≥ 256 | 2 | 2 | 16 | 2 | 4 | 2 | CCC/C(CC)=N\N=C1/NC(=O)CS1 | ≥ 256
≥ 256 | ≥ 256 | ≥ 256 | ≥ 256 | ≥ 256 | ≥ 256 | ≥ 256 | 2 | 2 | 32 | 2 | 4 | 2 | C/C(=N/N=C1\NC(=O)CS1)C1CC1 | ≥ 256
≥ 256 | ≥ 256 | ≥ 256 | ≥ 256 | ≥ 256 | ≥ 256 | ≥ 256 | 2 | 8 | 2 | 4 | 2 | 8 | C/C(=N/N=C1/SCC(=O)N1Cc1ccccc1)c1ccc2c(c1)OCCO2 | –
≥ 256 | ≥ 256 | ≥ 256 | ≥ 256 | ≥ 256 | ≥ 256 | ≥ 256 | 2 | 2 | 32 | 2 | 4 | 2 | CCCC/C(C)=N\N=C1/NC(=O)CS1 | ≥ 256
≥ 256 | ≥ 256 | ≥ 256 | ≥ 256 | ≥ 256 | ≥ 256 | ≥ 256 | 64 | 64 | 64 | 256 | 256 | 256 | O=C1CSC(NN=C2CCCCC2)=N1 | ≥ 256
